ChEMBL document CHEMBL4033657, “N-Aryl-N'-ethyleneaminothioureas effectively inhibit acetylcholinesterase 1 from disease-transmitting mosquitoes” (Eur J Med Chem, 2017)
Active and inactive are the calls of the source. The calls are words filed in the database; no cut-off is given here.

Assays:
[1] = Inhibition of recombinant full length Aedes aegypti AChE1 expressed in baculovirus-infected Sf9 insect cells using acetylthiocholine iodide as substrate measured over 60 secs by Ellman's method
Summary of the method: (§1)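 Secreted, non-purified recombinant enzyme in growth medium, tested as enzyme source. Ellman assay at 30 °C in 0.1 M phosphate buffer pH 7.4 with 0.2 mM DTNB and 1 mM acetylthiocholine iodide; A412 followed over 60 s. Compound (100 mM DMSO stock) tested at eight concentrations, maximum 1 mM. Activity set relative to eight uninhibited controls per plate; IC50 from three-parameter variable-slope fit; 2-3 independent replicates.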

[2] = Selectivity ratio of IC50 for recombinant human AChE expressed in HEK293F cells to IC50 for recombinant full length Anopheles gambiae AChE1 expressed in baculovirus-infected Sf9 insect cells
Summary of the method: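 Ratio of the hAChE IC50 divided by the higher of the AgAChE1 or AaAChE1 IC50. Each IC50 came from an Ellman assay (1 mM acetylthiocholine, 0.2 mM DTNB, pH 7.4, 30 °C) with eight concentrations up to 1 mM, using 2-3 replicates.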

Acetylcholinesterase [3] = target: Acetylcholinesterase (Anopheles gambiae, UniProt Q869C3); test: Inhibition of recombinant full length Anopheles gambiae AChE1 expressed in baculovirus-infected Sf9 insect cells using acetylthiocholine iodide as substrate measured over 60 secs by Ellman's method
Acetylcholinesterase [4] = target: Acetylcholinesterase (Anopheles gambiae, UniProt Q869C3, G122S); test: Inhibition of recombinant full length Anopheles gambiae AChE1 G122S mutant expressed in baculovirus-infected Sf9 insect cells using acetylthiocholine iodide as substrate measured over 60 secs by Ellman's method
Acetylcholinesterase [5] = target: T1, Acetylcholinesterase (Homo sapiens, UniProt P22303); test: Inhibition of recombinant human AChE expressed in HEK293F cells using acetylthiocholine iodide as substrate measured over 60 secs by Ellman's method; design: species or system HEK293
[6] = target: Acetylcholinesterase (Anopheles gambiae) (UniProt Q869C3); test: Inhibition of recombinant full length Anopheles gambiae AChE1 expressed in baculovirus-infected Sf9 insect cells at 1 mM using acetylthiocholine iodide as substrate measured over 60 secs by Ellman's method; summary of the method: as §1
Aedes aegypti = test: Inhibition of recombinant full length Aedes aegypti AChE1 expressed in baculovirus-infected Sf9 insect cells at 1 mM using acetylthiocholine iodide as substrate measured over 60 secs by Ellman's method; summary of the method: as §1
Acetylcholinesterase [7] = target: T1, Acetylcholinesterase; test: Inhibition of recombinant human AChE expressed in HEK293F cells up to 1 mM using acetylthiocholine iodide as substrate measured over 60 secs by Ellman's method; details: HEK293; summary of the method: as §1
[8] = tested on: Acetylcholinesterase (Anopheles gambiae), Q869C3 [G122S]; test: Inhibition of recombinant full length Anopheles gambiae AChE1 G122S mutant expressed in baculovirus-infected Sf9 insect cells up to 1 mM using acetylthiocholine iodide as substrate measured over 60 secs by Ellman's method; summary of the method: as §1

SMILES | IC50 [1] [µM] | Ratio IC50 [2] | IC50 (Acetylcholinesterase [3]) [µM] | IC50 (Acetylcholinesterase [4]) [µM] | IC50 (Acetylcholinesterase [5]) [µM] | inhibition [6] | inhibition (Aedes aegypti) | inhibition (Acetylcholinesterase [7]) | inhibition [8]
S=C(NCCN1CCOCC1)Nc1cccc(Cl)c1 | 53 | > 3 | 68 | > 200 | > 200 |  |  |  | 
S=C(NCCN1CCOCC1)Nc1ccc(Cl)cc1 |  |  |  |  |  | inactive | inactive | inactive | inactive
CN(C)CC/N=C(/S)Nc1ccc(S(N)(=O)=O)cc1 | 56 | > 2.7 | 74 |  | > 200 |  |  |  | inactive
COc1ccccc1N=C(S)NCCN1CCOCC1 | > 200 |  | > 200 |  | > 200 |  |  |  | inactive
CC1CCN(CCNC(=S)Nc2cccc(Cl)c2)CC1 | > 200 |  | > 200 | > 200 | > 200 |  |  |  | 
CN(C)CCN=C(S)Nc1cccc(Cl)c1 | 83 | 1 | 96 | > 200 | 140 |  |  |  | 
